Converted amounts (≈) assume the structure as drawn. The source made the active and inactive calls.
Columns and labels:
NCI-H1299 = test: Growth inhibition of p53 null, pRb+ human NCI-H1299 cells after 48 hrs by MTT assay; assay type: functional, cell-based; conditions: NCI-H1299, 48 h
In short: (§1)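 MTT cell proliferation assay. IC50 (µM) was defined as the concentration giving 50% inhibition of cell growth.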

LS174T = test: Reduction Cdk1 level in p53+, pRb+ human LS 174T cells at IC50 concentration after 24 hrs by Western blot analysis
Tubulin (Homo sapiens) [1] = biological target: T1, Tubulin (Homo sapiens) (UniProt P68371+Q9H4B7+P0DPH7+P68366+Q13509+Q71U36+P04350+Q3ZCM7+P07437+P68363+Q9BQE3+Q6PEY2+Q13885+Q9BVA1+Q9BUF5); test: Inhibition of tubulin (unknown origin) polymerization assessed as decrease in Vmax measured at 5 uM by spectrophotometry; assay type: protein-complex assay
In short: (§2)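 Purified tubulin polymerisation followed as absorbance increase over about 4000 s. Vmax (mOD/min) is taken as the read-out, with final polymer mass also noted. Compound is tested at 2.5, 5, 10 and 25 µM alongside untreated control, paclitaxel 10 µM (enhancer) and nocodazole 10 µM (inhibitor). Curves are the average of three independent experiments.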

NCI-H358 [2] = test: Cell cycle arrest in human NCI-H358 cells assessed as accumulation of cells at G2/M phase at IC50 concentration after 18 hrs by flow cytometry in presence of […] uM hydroxyurea for 18 hrs (reference value: 33%); assay type: functional
[3] = Anticancer activity against p53 null, pRb+ human Calu1 cells assessed as reduction in colony formation efficiency at 3 uM after 24 hrs by visual count/crystal violet staining method; assay type: functional; conditions: Calu-1, 24 h
In short: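 Long-term survival assay. A549 and Calu-1 cells treated with a range of concentrations, colonies counted, efficiency expressed as percent of colonies versus untreated cultures. Means and standard deviations of three independent experiments.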

[4] = Cell cycle arrest in human WI38 cells assessed as accumulation of cells at G2/M phase by flow cytometry; assay type: functional, cell-based; conditions: WI-38
Tubulin (Homo sapiens) [5] = biological target: T1, Tubulin (Homo sapiens); test: Inhibition of tubulin (unknown origin) polymerization assessed as decrease in Vmax measured at 25 uM by spectrophotometry; assay type: protein-complex assay; in short: as §2
CDK9/cyclin T1 = CDK9/cyclin T1 (Homo sapiens, UniProt P50750); test: Binding affinity to human CDK9/cyclinT1; assay type: protein-complex assay
Sequence of CDK9/cyclin T1 (O60563 whole entry): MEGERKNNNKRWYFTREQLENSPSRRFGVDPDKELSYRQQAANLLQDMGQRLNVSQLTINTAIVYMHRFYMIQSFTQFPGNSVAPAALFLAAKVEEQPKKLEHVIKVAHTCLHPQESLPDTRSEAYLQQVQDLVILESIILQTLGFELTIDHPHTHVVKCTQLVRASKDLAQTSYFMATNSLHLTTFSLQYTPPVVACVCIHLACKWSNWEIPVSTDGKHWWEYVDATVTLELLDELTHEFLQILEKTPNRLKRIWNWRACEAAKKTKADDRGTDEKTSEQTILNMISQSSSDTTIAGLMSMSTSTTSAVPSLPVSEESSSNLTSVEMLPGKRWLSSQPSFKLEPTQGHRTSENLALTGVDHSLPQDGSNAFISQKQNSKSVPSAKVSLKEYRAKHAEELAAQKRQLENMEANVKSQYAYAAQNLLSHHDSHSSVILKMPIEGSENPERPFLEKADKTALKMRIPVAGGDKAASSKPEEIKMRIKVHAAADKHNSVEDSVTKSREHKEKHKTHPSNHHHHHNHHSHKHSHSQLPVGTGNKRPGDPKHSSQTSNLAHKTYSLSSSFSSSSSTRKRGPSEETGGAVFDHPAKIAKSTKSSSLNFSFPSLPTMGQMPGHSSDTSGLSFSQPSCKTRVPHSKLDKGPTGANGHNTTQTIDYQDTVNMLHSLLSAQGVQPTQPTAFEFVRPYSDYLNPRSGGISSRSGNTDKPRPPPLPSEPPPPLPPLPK
Sequence of CDK9/cyclin T1 (P50750 whole entry): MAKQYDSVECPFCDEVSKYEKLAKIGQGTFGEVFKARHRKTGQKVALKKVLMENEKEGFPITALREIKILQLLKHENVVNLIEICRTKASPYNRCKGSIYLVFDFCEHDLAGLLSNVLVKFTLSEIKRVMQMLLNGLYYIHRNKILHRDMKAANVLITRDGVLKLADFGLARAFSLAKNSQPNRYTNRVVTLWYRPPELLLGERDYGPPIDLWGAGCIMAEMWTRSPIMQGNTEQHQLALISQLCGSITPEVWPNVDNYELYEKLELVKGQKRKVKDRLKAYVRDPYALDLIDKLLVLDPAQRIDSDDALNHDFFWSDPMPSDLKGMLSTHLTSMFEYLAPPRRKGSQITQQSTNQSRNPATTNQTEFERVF

[6] = Solubility in phosphate buffered saline; assay type: physicochemical
[7] = Cell cycle arrest in mouse BNL-CL2 cells assessed as accumulation of cells at G2/M phase at IC50 concentration after 48 hrs by flow cytometry (reference value: 23%); assay type: functional
In short: (§3)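 Normal (BNL CL2) and SV40 large T-antigen transformed (BNL SV A.8) mouse embryonic hepatic cells were treated at IC50 or IC70 concentration for 48 h. Analysis was by FACS, with apoptosis taken as % cells in the sub-G1 peak. Untreated cells served as control.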

A549 [8] = test: Cell cycle arrest in human A549 cells assessed as accumulation of cells at G2/M phase at IC50 concentration after 24 hrs by flow cytometry (reference value: 22%); assay type: functional
MiaPaCa [9] = test: Induction in cyclin B1 level in p53His273 mutant, pRb+ human MiaPaCa cells at IC50 concentration after 48 hrs by Western blot analysis; assay type: functional
MiaPaCa [10] = test: Effect on p27 level in p53His273 mutant, pRb+ human MiaPaCa cells at IC50 concentration after 48 hrs by Western blot analysis; assay type: functional
[11] = Growth inhibition of p53His273 mut, pRb+ human MiaPaCa cells after 48 hrs by MTT assay; assay type: functional; conditions: MIA PaCa-2, 48 h; in short: as §1
[12] = Terminal half life in BALB/c mouse at 10 mg/kg, po; assay type: ADME, organism-based; parameters: dose 10 mg/kg, route oral; conditions: in vivo, read-out: beta t1/2 (converted)
In short: (§4)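 BALB/c mice given a single dose of 1.0 mg/kg IV or 10 mg/kg orally; plasma concentration followed over time and pharmacokinetic parameters derived from the time-concentration profile.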

[13] = Cell cycle arrest in SV-40 large T-antigen transformed human WI38 cells assessed as accumulation of cells at subG1 phase by flow cytometry; assay type: functional, cell-based; conditions: WI-38
[14] = Solubility in simulated gastric fluid; assay type: ADME
[15] = Cell cycle arrest in mouse BNL-SVA.8 cells assessed as accumulation of cells at G0/G1 phase at IC50 concentration after 48 hrs by flow cytometry (reference value: 64%); assay type: functional; in short: as §3
[16] = biological target: Cyclin-dependent kinase 5/CDK5 activator 1 (Homo sapiens) (UniProt Q00535+Q15078); test: Inhibition of human CDK5/p35 assessed as enzyme activity at 10 uM; assay type: protein-complex assay
Sequence of Cyclin-dependent kinase 5/CDK5 activator 1 (Homo sapiens) (Q00535 whole entry): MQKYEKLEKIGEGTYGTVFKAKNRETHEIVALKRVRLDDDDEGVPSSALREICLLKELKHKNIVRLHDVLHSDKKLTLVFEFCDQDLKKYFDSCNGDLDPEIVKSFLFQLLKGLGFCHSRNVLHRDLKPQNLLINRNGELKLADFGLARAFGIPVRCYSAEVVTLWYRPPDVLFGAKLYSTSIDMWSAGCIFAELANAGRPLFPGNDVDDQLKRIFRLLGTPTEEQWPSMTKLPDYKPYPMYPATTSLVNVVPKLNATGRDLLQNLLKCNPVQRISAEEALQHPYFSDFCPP
Sequence of Cyclin-dependent kinase 5/CDK5 activator 1 (Homo sapiens) (Q15078 99-307 partner limits assumed): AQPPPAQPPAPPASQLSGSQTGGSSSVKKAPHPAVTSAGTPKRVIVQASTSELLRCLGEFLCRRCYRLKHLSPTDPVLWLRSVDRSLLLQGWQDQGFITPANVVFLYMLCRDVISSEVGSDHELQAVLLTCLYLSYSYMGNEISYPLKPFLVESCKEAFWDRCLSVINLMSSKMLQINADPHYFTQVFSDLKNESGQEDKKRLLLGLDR

NCI-H358 [17] = test: Cell cycle arrest in human NCI-H358 cells assessed as accumulation of cells at G0/G1 phase at IC50 concentration after 12 hrs by flow cytometry in presence of nocodazole for 18 hrs (reference value: 40%); assay type: functional
[18] = Volume of distribution in BALB/c mouse at 1 mg/kg, iv; assay type: ADME, organism-based; parameters: dose 1 mg/kg, route intravenous; conditions: in vivo; in short: as §4
[19] = Cell cycle arrest in mouse BNL-CL2 cells assessed as accumulation of cells at subG1 phase at IC50 concentration after 48 hrs by flow cytometry (reference value: 0%); assay type: functional; in short: as §3
[20] = Displacement of ethidium bromide from closed circular plasmid DNA (unknown origin) by fluorescence quenching assay
NCI-H358 [21] = test: Cell cycle arrest in human NCI-H358 cells assessed as accumulation of cells at G0/G1 phase at IC50 concentration after 18 hrs by flow cytometry in presence of […] uM hydroxyurea for 18 hrs (reference value: 50%); assay type: functional
[22] = biological target: Mitogen-activated protein kinase 1 (Homo sapiens) (UniProt P28482); test: Inhibition of human MAPK1 assessed as enzyme activity at 10 uM
Sequence of Mitogen-activated protein kinase 1 (Homo sapiens) (P28482 whole entry, looked up): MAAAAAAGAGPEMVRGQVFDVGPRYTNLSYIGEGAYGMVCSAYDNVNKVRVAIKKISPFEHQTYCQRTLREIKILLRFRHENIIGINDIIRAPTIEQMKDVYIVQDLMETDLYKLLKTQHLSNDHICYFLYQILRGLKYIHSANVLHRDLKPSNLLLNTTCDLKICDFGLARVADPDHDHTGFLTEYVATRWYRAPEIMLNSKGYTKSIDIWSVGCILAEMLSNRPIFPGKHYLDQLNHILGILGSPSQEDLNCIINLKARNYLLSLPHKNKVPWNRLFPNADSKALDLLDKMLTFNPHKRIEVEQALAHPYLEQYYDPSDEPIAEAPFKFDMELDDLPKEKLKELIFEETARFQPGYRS

Mus musculus = test: Toxicity in human HCT116 cells xenografted in SCID mouse at 100 mg/kg, ip relative to untreated control; assay type: organism-based, HCT-116; parameters: dose 100 mg/kg, route intraperitoneal; conditions: in vivo
In short: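 SCID male mice, 18-25 g, 6-8 weeks old, received 6.6 × 10^6 HCT-116 cells subcutaneously on the dorsal side. Randomized into groups of 7 at 4-6 mm tumors (about 5 days), then dosed intraperitoneally for 9 consecutive days. Tumor size recorded every 2-5 days, weight = L×W²×0.5; %GI = 100 − %T/C. Body weight taken daily relative to start; Student t-test.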

CYP3A4 = CYP3A4 (Homo sapiens, UniProt P08684); test: Inhibition of human recombinant CYP3A4 at 10 uM; assay type: ADME
Sequence of CYP3A4 (P08684 whole entry): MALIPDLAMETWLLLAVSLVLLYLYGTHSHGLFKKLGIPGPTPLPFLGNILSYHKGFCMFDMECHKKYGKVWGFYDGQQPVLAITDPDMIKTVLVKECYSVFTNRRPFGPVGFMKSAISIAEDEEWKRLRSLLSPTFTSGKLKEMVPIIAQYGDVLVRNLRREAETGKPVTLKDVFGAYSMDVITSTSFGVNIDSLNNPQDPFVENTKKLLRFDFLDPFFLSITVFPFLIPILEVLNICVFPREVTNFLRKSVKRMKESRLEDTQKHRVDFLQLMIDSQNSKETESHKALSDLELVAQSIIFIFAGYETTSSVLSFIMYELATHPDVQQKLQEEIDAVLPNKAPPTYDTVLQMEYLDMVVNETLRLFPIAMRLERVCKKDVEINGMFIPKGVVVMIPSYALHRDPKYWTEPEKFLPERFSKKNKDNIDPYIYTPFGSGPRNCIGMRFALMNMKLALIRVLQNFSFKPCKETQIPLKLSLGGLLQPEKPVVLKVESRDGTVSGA

MiaPaCa [23] = test: Effect on phosphorylation of Cdk1 at Tyr15 in p53His273 mutant, pRb+ human MiaPaCa cells at IC50 concentration after 48 hrs by Western blot analysis; assay type: functional
A549 [24] = test: Induction of p21 level in p53+, pRb+ human A549 cells at IC50 concentration after 24 hrs by Western blot analysis
A549 [25] = test: Cell cycle arrest in human A549 cells assessed as accumulation of cells at G0/G1 phase at IC50 concentration after 24 hrs by flow cytometry (reference value: 49%); assay type: functional
NCI-H358 [26] = test: Cell cycle arrest in human NCI-H358 cells assessed as accumulation of cells at S phase at IC50 concentration after 12 hrs by flow cytometry in presence of nocodazole for 18 hrs (reference value: 10%); assay type: functional

CN(CCc1c[nH]c2ccccc12)C(=O)c1ccc(-c2ccccc2)cc1
IC50 (NCI-H1299): 2.5 µM | inhibition (LS174T): Active | Activity (milli optical density/minute) (Tubulin (Homo sapiens) [1]): 2.1 | Activity (NCI-H358 [2]): 72% | inhibition at 3 µM [3]: 50% | Activity [4]: Active | Activity (milli optical density/minute) (Tubulin (Homo sapiens) [5]): 0.4 | IC50 (CDK9/cyclin T1): > 1000 µM | solubility [6]: 125 µg/mL (≈ 353 µM) | Activity [7]: 54% | Activity (A549 [8]): 89% | Activity (MiaPaCa [9]): Active | Activity (MiaPaCa [10]): inactive | IC50 [11]: 4 µM | half-life [12]: 1.16 h | Activity [13]: Active | solubility [14]: 125 µg/mL (≈ 353 µM) | Activity [15]: 31% | inhibition [16]: inactive | Activity (NCI-H358 [17]): 7% | Vd [18]: 2.52 L/kg | Activity [19]: 2% | inhibition [20]: inactive | Activity (NCI-H358 [21]): 16% | inhibition [22]: inactive | Activity (Mus musculus): Non-toxic | inhibition at 10 µM (CYP3A4): 50% | Activity (MiaPaCa [23]): inactive | Activity (A549 [24]): Active | Activity (A549 [25]): 3% | Activity (NCI-H358 [26]): 10%

Reference: ChEMBL document CHEMBL3351368, “Biphenyl-4-carboxylic acid [2-(1H-indol-3-yl)-ethyl]-methylamide (CA224), a nonplanar analogue of fascaplysin, inhibits Cdk4 and tubulin polymerization: evaluation of in vitro and in vivo anticancer activity” (J Med Chem, 2014)
